This is a sample that favours compounds with a hit; in the whole collection about 1.5% have one here.
EBI2 block = EBI2 receptor antagonists, beta-arrestin recruitment, primary screen, cell-based, luminescence, 7a,25-OHC stimulation, uHTS; G-protein coupled receptor 183 (Homo sapiens), P32249; 7a,25-OHC stimulated; inhibition, % at 5 µM; hit rate 0.81% among 360,000; in the data active = inhibition above about 38%;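 note: enzyme fragment complementation signal reports receptor beta-arrestin coupling in cells; 0% = agonist plus DMSO wells and 100% = wells without agonist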
Target sequence (P32249 whole entry, looked up, the tested form may be a part): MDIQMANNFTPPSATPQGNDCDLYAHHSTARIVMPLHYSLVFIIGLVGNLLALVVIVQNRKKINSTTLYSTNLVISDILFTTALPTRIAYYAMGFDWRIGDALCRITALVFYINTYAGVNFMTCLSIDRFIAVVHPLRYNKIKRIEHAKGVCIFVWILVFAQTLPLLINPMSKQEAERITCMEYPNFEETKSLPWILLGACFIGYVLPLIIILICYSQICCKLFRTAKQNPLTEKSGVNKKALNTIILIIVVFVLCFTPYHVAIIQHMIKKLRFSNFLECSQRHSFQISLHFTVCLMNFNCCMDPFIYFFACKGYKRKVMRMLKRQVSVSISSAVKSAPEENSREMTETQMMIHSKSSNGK
CXCR6 block = CXCR6 receptor inhibitors, primary screen, cell-based, beta-arrestin, luminescence, CHO-K1 PathHunter, 1536-well; inhibition, % at 20 µM; C-X-C chemokine receptor type 6 (Homo sapiens), O00574; AID 602244, 2012; hit rate 0.36% among 360,000; in the data active = inhibition above about 34%, passing the limit was not always enough;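 note: antagonist mode with CXCL16 agonist at 10 nM final; 0% = 10 nM CXCL16 with DMSO and 100% = unstimulated wells without agonist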
Target sequence (O00574 whole entry, looked up): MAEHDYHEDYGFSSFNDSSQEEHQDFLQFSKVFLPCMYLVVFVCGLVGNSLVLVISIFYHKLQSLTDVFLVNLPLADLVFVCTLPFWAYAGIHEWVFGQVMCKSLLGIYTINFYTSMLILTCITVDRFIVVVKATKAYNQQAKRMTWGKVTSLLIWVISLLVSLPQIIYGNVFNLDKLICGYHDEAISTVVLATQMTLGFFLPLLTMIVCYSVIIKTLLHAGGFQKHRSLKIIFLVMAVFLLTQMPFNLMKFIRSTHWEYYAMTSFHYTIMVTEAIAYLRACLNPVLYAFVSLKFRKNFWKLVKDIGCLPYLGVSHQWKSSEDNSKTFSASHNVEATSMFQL
iPSC survival up = enhancers of single-cell hiPSC survival, primary screen, ATPlite luminescence | 100% = ROCK inhibitor wells, 0% = DMSO | survival enhancement, % at 20 µM | hit rate 0.044% among 360,000 | AID 602274, 2012; in the data active = survival enhancement above about 18%;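 note: cells exposed to compounds for 16 hours before the ATP read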
CCR6 antagonist = CCR6 receptor antagonists, primary screen, cell-based, CHO-K1, luminescence, beta-arrestin, uHTS; C-C chemokine receptor type 6 (Homo sapiens), P51684; CHO-K1 CCR6 PathHunter beta-arrestin, CCL20-stimulated; inhibition, % at 20 µM; hit rate 0.49% among 340,000; AID 493098, 2011;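 active = compounds whose inhibition of the agonist-driven luminescence signal at 20 µM reaches about 50%, limit read from the data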;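 note: cells stimulated with CCL20 at 14 nM final; plate controls were DMSO with CCL20 for no effect and DMSO without agonist for full effect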
APJ antagonist = antagonists of human apelin receptor APJ, primary screen, CHO-K1 cells, beta-arrestin complementation, luminescence. P35414. inhibition, % at 20 µM. hit rate 0.32% among 330,000. AID 2521, 2010;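 active = inhibition above about 40% at 20 µM, limit read from the data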;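 note: cells challenged with 10 nM apelin-13 agonist together with compound; plate controls were apelin-13 plus DMSO wells for no effect and DMSO wells lacking apelin-13 for full effect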
APJ agonist = agonists of human apelin receptor APJ, primary screen, CHO-K1 cells, PathHunter beta-arrestin, luminescence | P35414 | 0% DMSO wells, 100% apelin | activation, % at 20 µM | hit rate 0.11% among 330,000;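 active = activation more than six SD over the plate average, tested at 20 µM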;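 note: 0% = DMSO alone and 100% = apelin-13 at 10 nM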
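Test system: CHO-K1 APJ beta-arrestin complementation cell line. Amount: cell density 1000 per well. Controls: DMSO negative, 10 nM Apelin-13 positive. Signal: luminescent beta-gal fragment complementation, chemiluminescent substrate. Read-out basis: agonist-driven arrestin binding to APJ. Timing: compound stimulation 90 min at 25 °C, detection 60 min.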
EBI2 conf = EBI2 antagonist hit retest, beta-arrestin, confirmation, cell-based, single concentration, luminescence, 7a,25-OHC stimulation | shares compounds with EBI2 block | 7a,25-OHC antagonism | inhibition, % at 5 µM | hit rate 29% among 2,400;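 active = inhibition of at least 50%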
EBI2 ag = EBI2 agonist activity of antagonist hits, confirmation, counter-screen for EBI2 antagonist project, cell-based, single concentration, agonist mode, luminescence; shares compounds with EBI2 block; EBI2-expressing cells, 60 min; 0% vehicle, 100% 7α,25-dihydroxycholesterol control; activation, % at 5 µM; 2,400 tested, under 10 active; AID 652000, 2013;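 active = activation of at least 50%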
bGal counter = E. coli beta-galactosidase enzyme inhibition, confirmation, counter-screen for EBI2 antagonist project, biochemical, luminescence, single concentration; hit rate 1% among 2,400; shares compounds with EBI2 block; AID 652176, 2013; inhibition, % at 5 µM; purified beta-galactosidase, luminescent Galacton Star, 15 min;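 active = replicate-average signal at least 3 plate SD below neutral wells, shown as high inhibition, flagging enzyme-inhibiting false positives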;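 note: 0% = DMSO wells with enzyme and 100% = wells lacking enzyme; higher means stronger loss of beta-gal luminescence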
* hit, by the source's call; nt = no result given.

SMILES | EBI2 block | CXCR6 block | iPSC survival up | CCR6 antagonist | APJ antagonist | APJ agonist | EBI2 conf | EBI2 ag | bGal counter
COc1cc(/C=C/C(=O)c2ccc(Cl)s2)cc(OC)c1O | 44.8* | 37.2 | -2.2 | 47.7 | 30.8 | -1.9 | 32.6 | -1.7 | 4.4
Cc1ccc(OCC(=O)N2CCN(S(=O)(=O)c3ccc4c(c3)OCCO4)CC2)c(C)c1 | 70.4* | 1.9 | -0.4 | 10.4 | 9.9 | -0.6 | 52.9* | 1.9 | 3.5
CCc1ccc(-c2cc(C(=O)NCCCn3ccnc3)c3ccccc3n2)s1 | nt | nt | nt | nt | 5.0 | -0.1 | nt | nt | nt
CC1Oc2ccccc2N(CC(=O)NCCCN2CCOCC2)C1=O (stereo not drawn) | -3.3 | -0.8 | 0.1 | -0.8 | 0.4 | -1.9 | nt | nt | nt
Cc1ccc(-c2cc(C#N)c(=O)n(Cc3c(Cl)cccc3Cl)c2)cc1 | 46.8* | 5.3 | 2.3 | -2.6 | -20.6 | 2.0 | 16.8 | 0.5 | -6.7
Cc1ccc2[nH]c(C(=O)N3CCCC(Nc4ccc(F)cc4)C3)cc2c1 (stereo not drawn) | 23.9 | -7.5 | 4.4 | 6.7 | -4.9 | -3.2 | nt | nt | nt
Clc1ccc(OCc2nnnn2-c2ccccc2)cc1 | 78.6* | -1.8 | 1.3 | 22.1 | 6.8 | -4.9 | 54.4* | 1.6 | 3.8
Cc1ccc(CNC(=O)C2CCN(S(=O)(=O)N3CCC4(CC3)OCCO4)CC2)cc1 | 45.2* | -4.5 | -0.7 | 14.0 | -3.2 | -0.2 | 14.9 | -0.4 | -8.7
Cc1ccc(/C=N/NC(=O)CSCc2ccc(Cl)cc2)cc1 | 61.5* | -3.1 | 0.6 | 2.5 | 11.9 | -0.8 | 43.5 | -1.1 | -20.2
CC1CCN(C2=NC(=O)/C(=C/c3cn(-c4ccccc4)nc3-c3cccc(S(=O)(=O)N(C)C)c3)S2)CC1 | 47.6* | 21.3 | -2.1 | 13.9 | 30.7 | -3.0 | 40.0 | -0.7 | -14.2
CCN(CC)c1ccc(NC(=O)/C=C\c2ccccc2Cl)cc1 | 48.6* | 13.0 | -1.2 | 23.9 | 9.4 | -2.4 | 47.2 | 0.7 | 12.3
COCCCn1c(=O)/c(=C\c2ccccc2OC(F)F)s/c1=C(/C#N)C(=O)NC(C)C | 60.0* | 11.2 | -1.0 | 2.0 | 0.4 | 0.2 | 50.6* | 0.4 | -0.3
Cc1cc(C(=O)N2CCN(C/C=C/c3ccccc3)CC2)cs1 | 45.8* | 3.6 | 1.8 | 3.3 | -12.7 | -5.3 | 31.1 | 3.3 | 1.2
CC(C)NC(=O)C1(C)CN(S(C)(=O)=O)CC(=O)N1C1CCN(Cc2ccccc2)CC1 (stereo not drawn) | 6.0 | nt | nt | nt | nt | nt | nt | nt | nt
COc1cc(/C=C/C(=O)O)cc(S(=O)(=O)N2CCN(S(=O)(=O)c3ccc(Cl)cc3)CC2)c1OC | 4.8 | -6.3 | -0.3 | 2.6 | -4.7 | -1.4 | nt | nt | nt
c1ccc(CCNc2ncnc3scc(C4COc5ccccc5O4)c23)cc1 (stereo not drawn) | 86.8* | -5.9 | 8.2 | 3.6 | 14.2 | -3.5 | 55.3* | 1.2 | -1.2
O=C(CSc1ccc(Br)cc1)N1CCN(C(=O)c2ccco2)CC1 | 82.5* | -7.4 | -1.7 | 3.9 | -17.5 | -2.1 | 69.1* | 0.3 | 2.1
C#Cc1ccc(CN2CCC(C(=O)Nc3ccc(Oc4ccccc4)nc3)CC2)cc1 | 27.9 | -1.7 | -0.5 | 12.6 | 17.2 | -3.0 | nt | nt | nt
COc1cccc(CNc2ccc(C)c(Cl)c2)c1 | -11.5 | -0.7 | -0.6 | 13.8 | 19.9 | -1.3 | nt | nt | nt
COc1ccccc1-c1csc(Nc2ccc(Oc3ccccc3)cc2)n1 | 22.8 | 1.8 | 1.0 | nt | nt | nt | nt | nt | nt
CN1CCN(C(=O)c2cc3ccccc3[nH]2)CC1 | 13.3 | -10.5 | -0.4 | 5.1 | 20.5 | -1.2 | nt | nt | nt
COc1ccccc1C(=O)Nc1nnc(S(=O)(=O)N2CCN(c3ccc(F)cc3)CC2)s1 | 12.8 | -0.7 | -0.3 | -0.7 | -6.6 | -3.5 | nt | nt | nt
Cc1cccc(N2CCN(C(=O)Cc3ccc(Br)cc3)CC2)c1C | 46.5* | 0.1 | 2.3 | 32.0 | -20.4 | -0.7 | 11.1 | -0.7 | -10.1
COc1ccc(CN(C)CC(=O)N(C)CC(=O)Nc2ccccc2Br)cc1F | -1.4 | 3.8 | -0.5 | -7.3 | 0.2 | -2.9 | nt | nt | nt
Nc1nnc(SCC(=O)OCC(=O)c2ccccc2)s1 | 2.6 | -2.5 | 2.1 | -1.9 | -5.7 | -1.9 | nt | nt | nt
SMILES | EBI2 block | CXCR6 block | iPSC survival up | CCR6 antagonist | APJ antagonist | APJ agonist | EBI2 conf | EBI2 ag | bGal counter
CC(C(=O)Nc1ccc(F)c(F)c1F)N(C)Cc1cccs1 (stereo not drawn) | 6.5 | -11.7 | -0.1 | 6.3 | -9.5 | -4.2 | nt | nt | nt
CCOC(=O)C1CCN(C(=O)CSc2ccc(Cl)cc2)CC1 | 76.7* | 6.9 | -2.2 | -12.8 | 10.5 | -2.9 | 46.7 | 2.8 | 6.6
COc1ccc(CCNc2ccc(C)cc2)cc1 | 53.9* | -3.3 | -2.8 | 10.8 | -8.4 | -3.2 | 40.4 | -1.9 | -5.5
O=C1CNC(=S)N1c1nc(-c2ccccc2)cs1 | -12.3 | 18.7 | -1.6 | 30.2 | 2.7 | -4.0 | nt | nt | nt
COc1ccc(CN2CCN(C(=O)c3cccs3)CC2)cc1 | -18.1 | 1.8 | -0.8 | 0.0 | -17.1 | 0.2 | nt | nt | nt
CCC(NC(=O)c1cc(COc2ccc(F)cc2Cl)on1)c1ccncc1 (stereo not drawn) | -0.5 | -8.3 | 0.1 | 4.7 | -7.8 | -2.1 | nt | nt | nt
COc1ccc(C)cc1NC(=O)c1cc(S(=O)(=O)N2CCOCC2)cn1C | -2.2 | 2.2 | 1.9 | 8.2 | 17.1 | 4.3 | nt | nt | nt
Cc1ccc(C(=O)COC(=O)c2ccc3c(c2)C(=O)N(c2cccc4ncccc24)C3=O)cc1C | 47.9* | 4.2 | -2.0 | 11.4 | -0.3 | 2.3 | 1.2 | -1.6 | -8.6
CCOC(=O)c1sc(=S)n(Cc2ccccc2)c1C | 2.0 | 15.3 | -0.2 | 17.7 | 1.1 | -1.9 | nt | nt | nt
Cc1cc(NC(=O)CCN2CCN(C/C=C/c3ccccc3)CC2)ccc1Br | 8.1 | -11.7 | 0.7 | 0.7 | -12.5 | 0.0 | nt | nt | nt

High-throughput results (PubChem)
